Source: PubChem
In the library only some 3.7% were active in any assay of this set; here they are far more common.
Dynein cargo inh = inhibitors of GR-EGFP nuclear translocation, primary screen, dynein cargo transport inhibitor project, imaging, high-content, 3617.4 mouse cells; test concentration mostly 20 µM; stimulated with dexamethasone, 1 µM; active compounds read low; z-score, hits read low; 220,000 compounds, 0.47% hits;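 active = plate z-score of nuclear minus cytoplasmic receptor signal below a set negative limit, without overly bright fluorescence or cell loss, cut at about -3.5 in these data, passing the limit was not always enough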;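 also: z-score of nuclear minus cytoplasmic ring GR-EGFP intensity difference per well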
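medium = tetracycline-free induction medium containing charcoal-stripped FBS | probe or stimulus = dexamethasone, 1.0 µM final | timing = 48 h induction, then 1 h compound, then 30 min agonist, 37 °C | detection = automated 10x imaging of fixed Hoechst-stained cells | read-out basis = nuclear versus cytoplasmic GR-EGFP signal, averaged per well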
Mdm2 ligase inh = MDM2-luciferase reporter signal enhancers, primary screen, MDM2 E3 ligase inhibitor project, cell-based, luminescence, 1536-well; 210,000 compounds, 0.11% hits; cell-based MDM2 ubiquitination luciferase reporter, 2 h; 0 = plate control, 100 = twice control, blank-subtracted; E3 ubiquitin-protein ligase Mdm2 (Homo sapiens), Q00987; signal enhancement, % at 5 µM; AID 1230, 2008;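 active = signal enhancement of 30% or more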;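 also: luminescence tracks abundance of the self-degrading MDM2-luciferase fusion protein; higher signal means inhibition of MDM2 E3 ligase activity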
Target sequence (Q00987 whole entry, looked up, the tested form may be a part): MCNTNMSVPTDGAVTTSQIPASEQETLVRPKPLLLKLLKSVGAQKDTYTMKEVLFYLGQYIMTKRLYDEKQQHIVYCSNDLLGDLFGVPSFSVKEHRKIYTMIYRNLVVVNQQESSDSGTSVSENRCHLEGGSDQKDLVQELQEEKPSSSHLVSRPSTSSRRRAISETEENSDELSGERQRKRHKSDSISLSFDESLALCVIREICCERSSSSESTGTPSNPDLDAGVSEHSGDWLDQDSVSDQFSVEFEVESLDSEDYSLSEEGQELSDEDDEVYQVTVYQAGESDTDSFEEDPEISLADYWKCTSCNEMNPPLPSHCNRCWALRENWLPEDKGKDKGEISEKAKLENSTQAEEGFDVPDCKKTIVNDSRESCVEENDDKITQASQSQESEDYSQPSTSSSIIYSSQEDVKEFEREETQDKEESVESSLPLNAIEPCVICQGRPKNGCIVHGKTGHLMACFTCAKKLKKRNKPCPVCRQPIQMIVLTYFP
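Assay system: stable mammalian line carrying autodegrading MDM2–luciferase fusion reporter; Input: 2000 cells in each well; Compound dosing: single-point 5 µM; Schedule: 2 h compound exposure at 37 °C; Signal: SteadyLite luciferase luminescence after 15 min room-temperature reagent incubation; Evaluation: % luminescence enhancement versus blank-corrected plate control mean; Benchmarks: plate controls and plate blanks.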
CHOP UPR activ = activators of apoptotic CHOP UPR arm, primary screen, cell-based, CHO-CHOP luciferase reporter, luminescence, uHTS | UPR activation; percent of tunicamycin response over DMSO baseline | activation, % at 10 µM | 330,000 compounds, 0.34% hits | AID 449763, 2010;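 active = at 10 µM dose, activation of 40% or more, normalized to positive control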
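Evaluation: % reporter activation, DMSO baseline versus tunicamycin full activation; System: CHO-CHOP luciferase reporter cell line; Input: 500 cells/well; Incubation: 6 h compound treatment, 37 °C; Measured by: Steady-Glo luciferase luminescence; Dosing: one dose, 10 µM in 0.5% DMSO; Buffer or medium: F12 medium, 10% FBS; Benchmarks: positive tunicamycin 10 µg/mL, negative DMSO alone.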
Mdm2-MdmX inh = inhibitors of human Mdm2-MdmX association, primary screen, cell-based, luminescence, split luciferase, SaOS-2, uHTS | Protein Mdm4 (Homo sapiens) + E3 ubiquitin-protein ligase Mdm2 (Homo sapiens), … | SaOS-2 split-luciferase Mdm2/MdmX complementation | inhibition, % at 8 µM | 330,000 compounds, 3% hits | AID 485346, 2010;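 active = inhibition of at least 50% at 8 µM in the primary screen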
Beta2AR agonist = beta2AR agonists driving receptor internalization, primary screen, cell-based, FAP fluorogen, flow cytometry; Beta-2 adrenergic receptor (Homo sapiens), P07550; Am2.2-beta2AR cells; response, % (test concentration not listed); 340,000 compounds, 0.43% hits;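 active = response above a set limit, near 3 SD of response in nonfluorescent compounds, cut at about 42% in these data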
XBP1 UPR activ = activators of adaptive XBP1 UPR arm, primary screen, cell-based, CHO-XBP1 luciferase reporter, luminescence, uHTS. activation, % at 20 µM. 330,000 compounds, 0.33% hits. IRE1-XBP1 UPR activation; percent of tunicamycin response, DMSO as zero;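 active = versus positive control, 20 µM dose yields 30% or more activation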
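Material: CHO-XBP1 cells stably carrying IRE1-XBP1-driven luciferase reporter | Medium: F12 with 10% serum | Compound dosing: 20 µM single concentration, DMSO 1% | Incubation: Overnight seeding at 37 °C, 6 h compound treatment at 37 °C | Detection: Steady-Glo luminescence read | Read-out basis: % activation of reporter signal versus tunicamycin and DMSO controls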
UPR XBP1 confirm = IRE1-XBP1 UPR arm activators, confirmation, cell-based, CHO-XBP1 luciferase reporter, luminescence, single concentration. shares compounds with XBP1 UPR activ. activation, % at 20 µM. 1,000 compounds, 63% hits. AID 485299, 2010;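 active = reporter signal at least 30% of the positive control's activation in two or more of four replicate wells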
Hits are given with their value; - = inactive; . = no result shown.

SMILES	Dynein cargo inh	Mdm2 ligase inh	CHOP UPR activ	Mdm2-MdmX inh	Beta2AR agonist	XBP1 UPR activ	UPR XBP1 confirm
CCOC(=O)c1c(NC(=O)c2cc3n(n2)C(C(F)(F)F)CC(c2cccs2)N3)sc(C)c1C (stereo unspecified)	-	-	-	-	-	33	206
COC(=O)CC1(CC(N)=O)SCCS1	.	.	.	.	-	.	.
N#C/C(=C/c1ccc(N2CCCC2)c([N+](=O)[O-])c1)c1nc2ccccc2[nH]1	-	-	-	-	82	131	87
CCOC(=O)c1ccc(N2Cc3ccccc3C2=NC(=O)c2cccc([N+](=O)[O-])c2)cc1	.	.	-	-	-	56	-
CCOC(=O)C1=CN(C(C)C)CCC1=O	.	.	.	.	-	.	.
COc1ccc(OC)c(NC(=O)CS(=O)(=O)Cc2ccccc2)c1	.	.	-	-	-	-	.
COC(=O)[C@H](CCSC)NC(=O)Cn1cnc2c(NCc3ccccc3)ncnc21	.	.	-	-	-	-	.
Cn1nnnc1Sc1ccc([N+](=O)[O-])cc1Cl	-	-	-	-	-	-	.
CN1C(=O)/C(=N\OC(=O)c2cccc3ccccc23)c2ccccc21	-	-	-	-	-	43	-
CCOc1cc(/C=N\Nc2ccc([N+](=O)[O-])cc2)ccc1OCC(=O)Nc1ccc(C)c(C)c1	-	-	-	-	-	44	66
O=C1NC(=S)N/C1=C\C=C\c1ccccc1	-	-	-	-	-	39	-
COc1ccc(/C=N/Nc2nc(-c3cccnc3)nc3ccccc23)c(OC)c1	-	-	-	-	-	37	-
COc1ccc(CCNC(=O)CNS(=O)(=O)c2ccc(F)c(Cl)c2)cc1OC	.	.	-	-	-	-	.
CCOc1ccc(NC(=S)NC(=O)/C=C/c2ccc(C)cc2)c([N+](=O)[O-])c1	-	-	-	-	-	213	144
O=[N+]([O-])c1ccc(-c2nn(-c3ccccc3)cc2/C=N/n2c(-c3cccs3)n[nH]c2=S)cc1	-	-	-	-	-	41	-
CC1CCN(Cc2c(C(=O)N/N=C/c3ccc(C(F)(F)F)cc3)nnn2-c2nonc2N)CC1	.	.	-	-	-	30	40
COc1ccc(C(=O)Nc2cccc(/C=C/c3nc4ccccc4c(=O)[nH]3)c2)cc1	-	.	-	-	-	52	69
COc1cc(/C=C2/C(=N)N3C=CSC3=NC2=O)ccc1OCCCOc1cc(C)ccc1C	-	-	-	-	63	85	129
COc1ccc(-n2nc3c(N4CCC(C(=O)NCCc5ccccc5C)CC4)nnc(C)c3c2C)cc1	.	.	-	-	-	50	-
O=[N+]([O-])c1cccc(/C=C/c2nc(C=Nc3ccccc3)c(O)o2)c1	-	-	-	-	-	36	-
Cc1cc(C)c(C)c(S(=O)(=O)N2CCN(C(=O)c3ccccc3OCc3c(C)noc3C)CC2)c1C	.	.	-	-	-	-	.
CCN1/C(=C/C=C/C=C/C=C/c2sc3ccccc3[n+]2CC)Sc2ccccc21	.	.	-	-	-	-	.
COc1ccccc1-c1c(-c2ccc(OCC(=O)NN)cc2O)n[nH]c1C(F)(F)F	-	-	-	-	-	-	.
COc1cccc2c1C(=O)CC1C2CCC2CC(=O)CCC21C (stereo unspecified)	.	.	-	-	-	-	.
